Results reported in ChEMBL document CHEMBL5678802, “Small-molecule p21-activated kinase inhibitor PF-3758309 is a potent inhibitor of oncogenic signaling and tumor growth” (Proc Natl Acad Sci U S A, 2010).
pIC50, pKi: −log10 of the molar value.

Tests used:
[1] = biological target: Serine/threonine-protein kinase PAK 2 (Homo sapiens, UniProt Q13177); experiment: Inhibition of PAK2 (unknown origin)
SW-403 = experiment: Antiproliferative activity against human SW403 cells assessed as inhibition of cell proliferation incubated for 3 days by CellTiter-Glo Luminescent Cell Viability Assay; type: functional, cell-based; details: SW-403, 72 h
How it was run: (§1)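 Cells of each line were plated in 384-well plates on day 1 and exposed to compound from day 2 for 3 days. On day 5 all medium was aspirated. Viable cell number was read by CellTiter-Glo luminescence, which quantifies cellular ATP.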

SW948 = experiment: Antiproliferative activity against human SW948 cells assessed as inhibition of cell proliferation incubated for 3 days by CellTiter-Glo Luminescent Cell Viability Assay; type: functional, cell-based; details: SW948, 72 h; how it was run: as §1
SW-620 = experiment: Antiproliferative activity against human SW620 cells assessed as inhibition of cell proliferation incubated for 3 days by CellTiter-Glo Luminescent Cell Viability Assay; type: functional, cell-based; details: SW-620, 72 h; how it was run: as §1
NCI-H1581 = experiment: Antiproliferative activity against human NCI-H1581 cells assessed as inhibition of cell proliferation incubated for 3 days by CellTiter-Glo Luminescent Cell Viability Assay; type: functional, cell-based; details: NCI-H1581, 72 h
How it was run: (§2)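 Cancer cell lines seeded in 384-well plates on day 1; compound added on day 2 and left for 3 days. On day 5 all medium was aspirated, and viable cells were quantified by CellTiter-Glo luminescence, which measures cellular ATP. Dose-dependent effects on proliferation were determined.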

NCI-H2087 = experiment: Antiproliferative activity against human NCI-H2087 cells assessed as inhibition of cell proliferation incubated for 3 days by CellTiter-Glo Luminescent Cell Viability Assay; type: functional, cell-based; details: NCI-H2087, 72 h; how it was run: as §1
NCI-H1651 = experiment: Antiproliferative activity against human NCI-H1651 cells assessed as inhibition of cell proliferation incubated for 3 days by CellTiter-Glo Luminescent Cell Viability Assay; type: functional, cell-based; details: NCI-H1651, 72 h; how it was run: as §2
BXPC-3 = experiment: Antiproliferative activity against human BXPC-3 cells assessed as inhibition of cell proliferation incubated for 3 days by CellTiter-Glo Luminescent Cell Viability Assay; type: functional, cell-based; details: BXPC-3, 72 h; how it was run: as §2
HPAC = experiment: Antiproliferative activity against human HPAC cells assessed as inhibition of cell proliferation incubated for 3 days by CellTiter-Glo Luminescent Cell Viability Assay; type: functional, cell-based; details: 72 h; how it was run: as §2
Panc 04.03 = experiment: Antiproliferative activity against human Panc 04.03 cells assessed as inhibition of cell proliferation incubated for 3 days by CellTiter-Glo Luminescent Cell Viability Assay; type: functional, cell-based; details: Panc 04.03, 72 h; how it was run: as §1
[2] = Antiproliferative activity against human PaTu 8988s cells assessed as inhibition of cell proliferation incubated for 3 days by CellTiter-Glo Luminescent Cell Viability Assay; type: functional, cell-based; details: 72 h; how it was run: as §1
[3] = Antiproliferative activity against human Hs 700T cells assessed as inhibition of cell proliferation incubated for 3 days by CellTiter-Glo Luminescent Cell Viability Assay; type: functional, cell-based; details: 72 h; how it was run: as §2
HCC1954 = experiment: Antiproliferative activity against human HCC1954 cells assessed as inhibition of cell proliferation incubated for 3 days by CellTiter-Glo Luminescent Cell Viability Assay; type: functional, cell-based; details: HCC1954, 72 h; how it was run: as §2
MDA-MB-453 = experiment: Antiproliferative activity against human MDA-MB-453 cells assessed as inhibition of cell proliferation incubated for 3 days by CellTiter-Glo Luminescent Cell Viability Assay; type: functional, cell-based; details: MDA-MB-453, 72 h; how it was run: as §2
[4] = biological target: T1, Protein kinase C beta type (Homo sapiens, UniProt P05771); experiment: Inhibition of human PKCbeta-II in presence of ATP relative to control; details: concentration not given here
Target sequence in this assay (P05771 2-671 limits assumed): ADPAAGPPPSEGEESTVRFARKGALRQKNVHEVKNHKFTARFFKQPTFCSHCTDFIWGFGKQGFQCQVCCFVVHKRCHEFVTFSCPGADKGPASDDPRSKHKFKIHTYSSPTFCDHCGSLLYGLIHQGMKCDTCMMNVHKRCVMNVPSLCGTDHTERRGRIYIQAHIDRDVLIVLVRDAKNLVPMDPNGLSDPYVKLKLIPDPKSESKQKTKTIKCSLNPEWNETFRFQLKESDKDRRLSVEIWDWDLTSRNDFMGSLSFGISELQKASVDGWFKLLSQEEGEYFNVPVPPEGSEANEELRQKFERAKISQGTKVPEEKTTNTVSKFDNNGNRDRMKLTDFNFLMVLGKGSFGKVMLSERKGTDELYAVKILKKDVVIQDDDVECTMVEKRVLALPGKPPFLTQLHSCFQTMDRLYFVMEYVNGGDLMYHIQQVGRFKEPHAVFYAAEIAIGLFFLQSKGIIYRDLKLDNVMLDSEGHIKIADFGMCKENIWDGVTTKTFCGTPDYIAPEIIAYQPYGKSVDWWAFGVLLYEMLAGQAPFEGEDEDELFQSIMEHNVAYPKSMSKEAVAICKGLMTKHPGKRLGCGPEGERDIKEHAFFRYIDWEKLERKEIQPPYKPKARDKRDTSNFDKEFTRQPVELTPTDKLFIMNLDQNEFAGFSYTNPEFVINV

[5] = biological target: Serine/threonine-protein kinase D2 (Homo sapiens) (UniProt Q9BZL6); experiment: Inhibition of human PKD2 (PRKD2) in presence of ATP relative to control; details: concentration not given here
Chain of Serine/threonine-protein kinase D2 (Homo sapiens) (Q9BZL6 whole entry): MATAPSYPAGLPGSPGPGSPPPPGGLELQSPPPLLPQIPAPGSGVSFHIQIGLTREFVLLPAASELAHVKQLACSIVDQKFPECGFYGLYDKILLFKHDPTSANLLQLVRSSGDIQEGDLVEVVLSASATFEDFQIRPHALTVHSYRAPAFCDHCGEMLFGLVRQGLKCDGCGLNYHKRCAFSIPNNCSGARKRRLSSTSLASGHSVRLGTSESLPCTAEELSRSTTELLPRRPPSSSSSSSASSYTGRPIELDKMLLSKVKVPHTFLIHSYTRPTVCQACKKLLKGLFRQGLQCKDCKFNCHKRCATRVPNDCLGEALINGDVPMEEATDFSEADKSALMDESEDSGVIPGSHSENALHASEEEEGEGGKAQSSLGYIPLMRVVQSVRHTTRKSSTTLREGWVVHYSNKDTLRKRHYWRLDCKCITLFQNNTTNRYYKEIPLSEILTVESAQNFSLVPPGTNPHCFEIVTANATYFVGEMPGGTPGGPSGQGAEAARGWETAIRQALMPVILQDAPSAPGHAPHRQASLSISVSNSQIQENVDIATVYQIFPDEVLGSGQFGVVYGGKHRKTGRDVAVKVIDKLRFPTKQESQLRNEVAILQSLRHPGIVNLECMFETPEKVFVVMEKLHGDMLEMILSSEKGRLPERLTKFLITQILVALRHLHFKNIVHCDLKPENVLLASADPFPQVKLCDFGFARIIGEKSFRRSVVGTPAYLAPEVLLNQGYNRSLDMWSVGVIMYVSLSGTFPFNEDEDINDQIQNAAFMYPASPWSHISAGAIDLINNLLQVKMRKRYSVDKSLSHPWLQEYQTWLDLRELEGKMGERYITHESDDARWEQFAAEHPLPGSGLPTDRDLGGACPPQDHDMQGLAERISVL

[6] = biological target: Serine/threonine-protein kinase D1 (Homo sapiens) (UniProt Q15139); experiment: Inhibition of human PKCmu in presence of ATP relative to control; details: concentration not given here
[7] = biological target: T2, RAC-gamma serine/threonine-protein kinase (Homo sapiens, UniProt Q9Y243); experiment: Inhibition of human AKT3 in presence of ATP relative to control; details: concentration not given here
T2 sequence (Q9Y243 whole entry): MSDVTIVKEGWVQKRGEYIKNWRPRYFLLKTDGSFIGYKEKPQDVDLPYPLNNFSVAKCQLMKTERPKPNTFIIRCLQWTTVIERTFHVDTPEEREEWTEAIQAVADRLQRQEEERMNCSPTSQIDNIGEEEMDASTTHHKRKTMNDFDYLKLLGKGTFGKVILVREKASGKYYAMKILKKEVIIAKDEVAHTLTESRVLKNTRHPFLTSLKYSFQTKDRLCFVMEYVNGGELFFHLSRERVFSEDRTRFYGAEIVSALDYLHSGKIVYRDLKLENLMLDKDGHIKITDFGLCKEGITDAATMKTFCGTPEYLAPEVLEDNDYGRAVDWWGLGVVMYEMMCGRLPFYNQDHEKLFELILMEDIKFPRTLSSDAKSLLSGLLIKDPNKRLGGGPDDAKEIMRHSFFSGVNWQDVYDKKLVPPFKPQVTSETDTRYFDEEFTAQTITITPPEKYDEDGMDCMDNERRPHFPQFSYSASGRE

[8] = biological target: Ribosomal protein S6 kinase alpha-1 (Homo sapiens, UniProt Q15418); experiment: Inhibition of human RSK1 assessed as inhibition constant in presence of ATP
Chain of Ribosomal protein S6 kinase alpha-1 (Q15418 whole entry): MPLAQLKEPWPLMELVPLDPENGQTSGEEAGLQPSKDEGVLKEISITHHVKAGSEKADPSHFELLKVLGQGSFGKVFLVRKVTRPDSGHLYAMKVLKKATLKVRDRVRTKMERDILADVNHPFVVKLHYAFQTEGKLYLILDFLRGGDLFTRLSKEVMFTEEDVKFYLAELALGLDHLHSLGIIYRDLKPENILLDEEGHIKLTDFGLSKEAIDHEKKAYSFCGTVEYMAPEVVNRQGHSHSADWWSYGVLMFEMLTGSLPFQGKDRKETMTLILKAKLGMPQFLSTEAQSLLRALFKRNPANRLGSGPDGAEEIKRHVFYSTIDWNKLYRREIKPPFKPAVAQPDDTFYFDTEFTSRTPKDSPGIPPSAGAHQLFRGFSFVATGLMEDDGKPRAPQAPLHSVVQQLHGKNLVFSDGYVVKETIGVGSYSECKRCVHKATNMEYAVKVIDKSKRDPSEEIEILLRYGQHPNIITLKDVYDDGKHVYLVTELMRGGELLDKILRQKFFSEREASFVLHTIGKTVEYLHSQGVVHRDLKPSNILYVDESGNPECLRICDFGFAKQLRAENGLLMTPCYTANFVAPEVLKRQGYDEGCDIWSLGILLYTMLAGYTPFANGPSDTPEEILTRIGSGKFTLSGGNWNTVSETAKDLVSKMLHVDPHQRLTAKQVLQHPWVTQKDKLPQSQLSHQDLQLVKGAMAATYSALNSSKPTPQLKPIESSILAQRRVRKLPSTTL

[9] = biological target: Tyrosine-protein kinase Fgr (Homo sapiens, UniProt P09769); experiment: Inhibition of human FGR assessed as inhibition constant in presence of ATP
Chain of Tyrosine-protein kinase Fgr (P09769 whole entry): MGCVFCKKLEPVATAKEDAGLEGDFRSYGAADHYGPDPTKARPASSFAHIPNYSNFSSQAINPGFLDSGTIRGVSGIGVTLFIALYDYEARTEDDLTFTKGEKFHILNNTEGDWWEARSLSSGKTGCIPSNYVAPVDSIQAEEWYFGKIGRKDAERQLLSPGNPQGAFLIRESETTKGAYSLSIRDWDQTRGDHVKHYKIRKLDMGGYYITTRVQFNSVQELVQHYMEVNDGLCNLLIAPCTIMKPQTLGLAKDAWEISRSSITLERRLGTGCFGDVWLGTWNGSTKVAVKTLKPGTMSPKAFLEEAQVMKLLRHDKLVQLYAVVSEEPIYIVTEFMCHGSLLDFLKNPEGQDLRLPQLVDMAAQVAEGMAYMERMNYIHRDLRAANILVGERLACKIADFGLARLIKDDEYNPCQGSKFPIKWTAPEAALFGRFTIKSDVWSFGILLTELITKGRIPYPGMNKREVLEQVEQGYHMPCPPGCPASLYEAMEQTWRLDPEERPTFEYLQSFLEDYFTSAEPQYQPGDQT

[10] = biological target: Ribosomal protein S6 kinase alpha-3 (Homo sapiens, UniProt P51812); experiment: Inhibition of human RSK2 in presence of ATP
[11] = biological target: T1, Protein kinase C beta type; experiment: Inhibition of human PKCbeta1 in presence of ATP
Target sequence in this assay (P05771 whole entry): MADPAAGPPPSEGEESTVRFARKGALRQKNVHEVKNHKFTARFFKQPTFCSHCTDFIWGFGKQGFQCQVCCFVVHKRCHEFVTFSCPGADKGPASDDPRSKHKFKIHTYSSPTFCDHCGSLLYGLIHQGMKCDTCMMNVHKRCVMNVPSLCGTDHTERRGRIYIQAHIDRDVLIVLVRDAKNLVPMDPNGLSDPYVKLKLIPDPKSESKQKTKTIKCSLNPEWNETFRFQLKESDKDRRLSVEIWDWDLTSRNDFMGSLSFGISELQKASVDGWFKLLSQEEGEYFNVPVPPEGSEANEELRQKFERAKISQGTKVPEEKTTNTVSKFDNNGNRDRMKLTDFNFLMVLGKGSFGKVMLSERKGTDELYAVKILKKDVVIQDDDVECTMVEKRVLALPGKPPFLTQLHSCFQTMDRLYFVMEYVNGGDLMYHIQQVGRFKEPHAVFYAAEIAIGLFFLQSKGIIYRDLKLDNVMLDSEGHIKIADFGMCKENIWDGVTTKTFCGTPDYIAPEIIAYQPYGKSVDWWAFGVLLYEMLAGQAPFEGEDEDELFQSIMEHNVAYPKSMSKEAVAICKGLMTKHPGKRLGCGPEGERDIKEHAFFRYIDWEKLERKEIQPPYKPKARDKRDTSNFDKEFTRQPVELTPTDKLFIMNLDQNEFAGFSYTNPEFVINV

[12] = biological target: Tyrosine-protein kinase Fyn (Homo sapiens, UniProt P06241); experiment: Inhibition of human FYN in presence of ATP by cellular assay
Chain of Tyrosine-protein kinase Fyn (P06241 whole entry): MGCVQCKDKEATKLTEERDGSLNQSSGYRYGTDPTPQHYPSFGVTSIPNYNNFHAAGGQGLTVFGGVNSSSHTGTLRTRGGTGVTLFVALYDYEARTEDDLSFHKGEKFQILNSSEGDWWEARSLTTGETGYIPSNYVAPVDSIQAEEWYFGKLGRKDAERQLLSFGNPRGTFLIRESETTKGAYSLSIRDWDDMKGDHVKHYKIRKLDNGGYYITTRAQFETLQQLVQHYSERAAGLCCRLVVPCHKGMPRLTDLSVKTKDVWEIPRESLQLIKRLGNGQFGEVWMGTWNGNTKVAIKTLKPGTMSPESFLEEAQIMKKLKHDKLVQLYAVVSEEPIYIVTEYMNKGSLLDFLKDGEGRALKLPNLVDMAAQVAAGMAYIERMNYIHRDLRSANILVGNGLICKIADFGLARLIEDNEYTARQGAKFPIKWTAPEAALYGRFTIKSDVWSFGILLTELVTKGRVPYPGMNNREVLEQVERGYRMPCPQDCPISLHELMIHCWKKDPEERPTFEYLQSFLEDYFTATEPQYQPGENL

[13] = biological target: T2, RAC-gamma serine/threonine-protein kinase; experiment: Inhibition of human AKT3 in presence of ATP by cellular assay
HCT-116 [14] = experiment: Antitumor activity against human HCT-116 cells xenografted in nude mouse assessed as tumor growth inhibition at 0.12 mg/kg administered via pump for 9 days relative to control; type: functional; details: HCT-116, 216 h, time 9 day, read-out: TGI
HCT-116 [15] = experiment: Antitumor activity against human HCT-116 cells xenografted in nude mouse assessed as inhibition of [3H]FLT uptake at 15 mg/kg, po administered twice a day for 6 days and measured after 2 hrs post [3H]FLT administration by scintillation counter analysis relative to control; type: functional; details: HCT-116, 144 h, time 6 day
How it was run: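 HCT116 xenograft mice (tumors 300–350 mm3, n = 5 per group) received oral vehicle or compound, with harvests on days 2, 3 and 6. Isoflurane-anesthetized mice were given [3H]FLT (15 nCi/g, i.p.) 2 h before killing. Tumor and liver were weighed, solubilized and scintillation-counted. SUV = C/(ID/W), and uptake is reported as the tumor-to-liver SUV ratio.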

Chain of Serine/threonine-protein kinase PAK 2 (Q13177 whole entry): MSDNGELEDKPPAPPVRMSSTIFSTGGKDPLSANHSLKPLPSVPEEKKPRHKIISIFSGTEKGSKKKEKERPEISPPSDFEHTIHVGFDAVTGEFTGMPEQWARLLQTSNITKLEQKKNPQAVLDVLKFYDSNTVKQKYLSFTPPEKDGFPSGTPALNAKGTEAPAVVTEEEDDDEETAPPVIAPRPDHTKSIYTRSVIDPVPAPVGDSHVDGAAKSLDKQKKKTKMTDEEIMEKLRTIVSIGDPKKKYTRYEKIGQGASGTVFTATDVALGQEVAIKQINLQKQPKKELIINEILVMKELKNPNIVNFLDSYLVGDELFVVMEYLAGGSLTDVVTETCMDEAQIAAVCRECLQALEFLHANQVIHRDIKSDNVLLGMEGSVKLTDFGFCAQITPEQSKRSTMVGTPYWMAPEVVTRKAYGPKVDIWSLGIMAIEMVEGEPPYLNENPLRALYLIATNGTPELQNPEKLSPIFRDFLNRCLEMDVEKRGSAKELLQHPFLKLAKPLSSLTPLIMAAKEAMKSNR

`Cc1nc(Nc2n[nH]c3c2CN(C(=O)N[C@H](CN(C)C)c2ccccc2)C3(C)C)c2sccc2n1` [PF-03758309] gave a pIC50 [1] of 6.72, a pIC50 (SW-403) of 8.66 and a pIC50 (SW948) of 8.37. The pIC50 (SW-620) was 8.24, the pIC50 (NCI-H1581) was 9.22 and the pIC50 (NCI-H2087) was 8.37. It also gave a pIC50 (NCI-H1651) of 7.70, a pIC50 (BXPC-3) of 7.41 and a pIC50 (HPAC) of 6.58. The pIC50 (Panc 04.03) was 6.46, the pIC50 [2] was 6.13 and the pIC50 [3] was 5.62. For the same molecule, the pIC50 (HCC1954) was 9.48, the pIC50 (MDA-MB-453) was 7.88 and the inhibition [4] was 90%. It also gave an inhibition [5] of 96%, an inhibition [6] of 96% and an inhibition [7] of 74%. It also gave a pKi [8] of 8.30, a pKi [9] of 7.82 and a pIC50 [10] of 8.70. It also gave a pIC50 [11] of 6.55, a pIC50 [12] of 5.96 and a pIC50 [13] of 5.44. It also gave an inhibition in vivo at 0.12 mg/kg (HCT-116 [14]) of 16% and an inhibition in vivo at 15 mg/kg (HCT-116 [15]) of 32.5%.
